In ChEMBL document CHEMBL1158389, “Highly twisted adamantyl arotinoids: synthesis, antiproliferative effects and RXR transactivation profiles” (Eur J Med Chem, 2009):
Activity calls are given as the source filed them. No cut-off for these calls is given here.

Key:
Jurkat = assay: Induction of apoptosis in human Jurkat T cells assessed as induction of DEVDase activity at 1 uM after 4 hrs by fluorescence assay; assay type: functional, cell-based
How it was run: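 Jurkat cells (40,000/well, 10^6 cells/mL, RPMI with 0.5% FBS) were treated for 4 h; controls got 0.1% DMSO. Lysis was in CE buffer (PIPES pH 7, NP-40, cytochalasin B, protease inhibitors) for 30 min at 4 °C. Lysates were mixed with 2x caspase buffer (HEPES pH 7.4, CHAPS, sucrose) holding 100 μM Ac-DEVD-AFC and incubated at 37 °C for 30 min. AFC was read every 2 min, ex 390/em 510 nm.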

MIA PaCa-2 = assay: Antiproliferative activity against human MIAPaCa2 cells at 4 uM after 48 hrs by MTT assay; assay type: functional
How it was run: (§1)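 Epithelial cancer lines came from ATCC and were seeded the day before in complete medium: PC-3, SkOV3 and A549 at 3,000/well; MiaPaCa-2 and BxPC-3 at 4,000; T-47D and MDA-MB-468 at 5,000. Medium was switched to 0.5% FBS just before exposure to 4 μM. Read-out was MTT (4 h, 37 °C), SDS/HCl solubilisation, A595 minus cell-free blank. Growth inhibition was taken versus DMSO (≤0.1% v/v) controls, ≥2 experiments in triplicate.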

MDA-MB-468 = assay: Antiproliferative activity against human MDA-MB-468 cells at 4 uM after 48 hrs by MTT assay; assay type: functional; how it was run: as §1
[1] = molecular target: T1, Retinoic acid receptor gamma (Homo sapiens) (UniProt P13631); assay: Displacement of [3H]9cRA from RARgamma
T1 sequence (whole entry): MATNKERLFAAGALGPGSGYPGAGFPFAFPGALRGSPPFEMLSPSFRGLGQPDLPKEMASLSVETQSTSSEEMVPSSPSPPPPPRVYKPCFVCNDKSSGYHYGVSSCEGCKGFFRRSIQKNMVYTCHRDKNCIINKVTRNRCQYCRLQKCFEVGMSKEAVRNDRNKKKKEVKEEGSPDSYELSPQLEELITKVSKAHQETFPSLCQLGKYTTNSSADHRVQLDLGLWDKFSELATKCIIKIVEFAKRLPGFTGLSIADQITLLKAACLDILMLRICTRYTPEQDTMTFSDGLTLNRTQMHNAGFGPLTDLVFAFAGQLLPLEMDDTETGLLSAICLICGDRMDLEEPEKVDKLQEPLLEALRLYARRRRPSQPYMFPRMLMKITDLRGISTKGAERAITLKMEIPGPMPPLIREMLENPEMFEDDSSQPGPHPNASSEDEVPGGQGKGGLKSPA

A549 = assay: Antiproliferative activity against human A549 cells at 4 uM after 72 hrs by MTT assay; assay type: functional; how it was run: as §1
BXPC-3 = assay: Antiproliferative activity against human BxPC3 cells at 4 uM after 48 hrs by MTT assay; assay type: functional; how it was run: as §1
[2] = molecular target: T2, Retinoic acid receptor alpha (Homo sapiens) (UniProt P10276); assay: Displacement of [3H]9cRA from RARalpha
T2 sequence (whole entry): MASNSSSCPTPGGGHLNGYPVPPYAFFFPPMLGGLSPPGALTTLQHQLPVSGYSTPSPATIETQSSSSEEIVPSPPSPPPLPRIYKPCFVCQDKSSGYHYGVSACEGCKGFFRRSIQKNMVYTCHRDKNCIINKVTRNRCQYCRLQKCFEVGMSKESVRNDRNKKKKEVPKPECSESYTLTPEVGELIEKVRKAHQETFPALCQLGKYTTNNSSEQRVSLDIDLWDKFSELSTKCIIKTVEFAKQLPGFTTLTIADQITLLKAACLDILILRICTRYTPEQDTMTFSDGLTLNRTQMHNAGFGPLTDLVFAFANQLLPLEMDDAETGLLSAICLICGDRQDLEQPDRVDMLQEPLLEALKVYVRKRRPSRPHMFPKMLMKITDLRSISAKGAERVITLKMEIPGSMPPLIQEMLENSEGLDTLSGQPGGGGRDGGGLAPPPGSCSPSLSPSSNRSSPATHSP

[3] = molecular target: T3, Retinoic acid receptor beta (Homo sapiens) (UniProt P10826); assay: Displacement of [3H]9cRA from RARbeta
T3 sequence (whole entry): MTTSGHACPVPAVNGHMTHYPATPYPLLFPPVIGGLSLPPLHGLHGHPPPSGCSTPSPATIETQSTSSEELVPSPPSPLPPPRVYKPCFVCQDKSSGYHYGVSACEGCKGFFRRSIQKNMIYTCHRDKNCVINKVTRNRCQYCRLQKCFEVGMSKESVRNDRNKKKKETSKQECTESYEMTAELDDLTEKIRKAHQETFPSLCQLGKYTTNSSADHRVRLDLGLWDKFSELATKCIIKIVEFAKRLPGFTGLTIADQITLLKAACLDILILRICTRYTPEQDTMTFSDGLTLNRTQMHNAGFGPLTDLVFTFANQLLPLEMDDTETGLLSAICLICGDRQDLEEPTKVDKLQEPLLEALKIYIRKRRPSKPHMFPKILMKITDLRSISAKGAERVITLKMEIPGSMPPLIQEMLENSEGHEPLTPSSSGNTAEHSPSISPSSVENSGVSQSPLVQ

SK-OV-3 = assay: Antiproliferative activity against human SKOV3 cells at 4 uM after 48 hrs by MTT assay; assay type: functional; how it was run: as §1
T47D = assay: Antiproliferative activity against human T47D cells at 4 uM after 48 hrs by MTT assay; assay type: functional; how it was run: as §1
[4] = molecular target: T4, Retinoic acid receptor RXR-alpha (Homo sapiens) (UniProt P19793); assay: Displacement of [3H]9cRA from RXRalpha
T4 sequence (whole entry): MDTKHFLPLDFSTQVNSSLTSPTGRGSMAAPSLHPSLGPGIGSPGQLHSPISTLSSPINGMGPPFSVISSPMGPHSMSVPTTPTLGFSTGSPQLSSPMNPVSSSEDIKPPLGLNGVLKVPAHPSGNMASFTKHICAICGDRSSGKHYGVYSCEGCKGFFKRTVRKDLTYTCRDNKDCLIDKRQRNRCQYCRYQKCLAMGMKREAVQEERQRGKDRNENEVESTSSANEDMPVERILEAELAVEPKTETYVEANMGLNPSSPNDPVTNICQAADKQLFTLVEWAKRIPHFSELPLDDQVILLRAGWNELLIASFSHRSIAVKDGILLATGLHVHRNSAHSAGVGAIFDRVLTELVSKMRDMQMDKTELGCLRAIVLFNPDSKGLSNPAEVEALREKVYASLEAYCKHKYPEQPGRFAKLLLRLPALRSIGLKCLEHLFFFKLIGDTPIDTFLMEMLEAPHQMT

PC-3 = assay: Antiproliferative activity against human PC3 cells at 4 uM after 48 hrs by MTT assay; assay type: functional; how it was run: as §1
[5] = molecular target: T3, Retinoic acid receptor beta (Homo sapiens); assay: Inhibition of transactivation activity of Gal4-LBD fused human RARbeta (169 to 448) transfected in atRA-stimulated african green monkey CV1 cells after 6 hrs by Dual-light chemiluminescent assay; assay type: cell-based; conditions: CV-1
How it was run: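 Gal4 DBD (1–147) was fused to hRARα (156–462) or hRARβ (169–448) LBD. CV-1 cells (20,000/well) were co-transfected with 10 ng Gal4-LBD, 100 ng UAS-luciferase and 25 ng β-gal vector. After 16 h the medium was replaced with medium containing 5% charcoal-treated FBS. Cells got atRA plus test compound at 10-, 40- or 200-fold excess (0.2, 0.8, 4 μM) for 6 h. Luciferase and β-galactosidase were read by chemiluminescence.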

[6] = molecular target: T1, Retinoic acid receptor gamma (Homo sapiens); assay: Inhibition of transactivation activity of Gal4-LBD fused human RARgamma (178 to 454) transfected in atRA-stimulated african green monkey CV1 cells after 20 hrs by Dual-light chemiluminescent assay; conditions: CV-1
[7] = molecular target: T5, Retinoic acid receptor RXR-alpha (Mus musculus) (UniProt P28700); assay: Inhibition of Gal4-LBD fused mouse RXRalpha transactivation in african green monkey CV1 cells at 1 uM after 6 hrs by Dual-light chemiluminescent assay; assay type: cell-based; conditions: CV-1
T5 sequence (whole entry): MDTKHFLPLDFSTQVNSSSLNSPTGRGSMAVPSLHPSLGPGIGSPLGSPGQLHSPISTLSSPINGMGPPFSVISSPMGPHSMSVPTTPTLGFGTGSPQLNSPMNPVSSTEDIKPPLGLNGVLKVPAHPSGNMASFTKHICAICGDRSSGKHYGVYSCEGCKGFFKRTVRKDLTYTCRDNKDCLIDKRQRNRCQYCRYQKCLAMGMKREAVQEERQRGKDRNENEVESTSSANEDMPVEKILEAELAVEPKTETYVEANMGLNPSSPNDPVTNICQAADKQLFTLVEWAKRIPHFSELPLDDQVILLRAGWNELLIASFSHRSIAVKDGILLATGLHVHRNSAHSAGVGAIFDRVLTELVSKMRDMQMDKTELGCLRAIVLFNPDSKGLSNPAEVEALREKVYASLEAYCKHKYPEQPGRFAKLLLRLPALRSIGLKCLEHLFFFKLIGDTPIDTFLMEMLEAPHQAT
How it was run: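 CV-1 cells (20,000/well) co-transfected with 10 ng Gal4 DBD (residues 1–147)–mRXRα LBD (residues 218–467) vector, 100 ng UAS-luciferase reporter and 25 ng β-galactosidase vector (pCH110). After 16 h, switched to medium with 5% charcoal-treated FBS and treated for 6 h. Cells washed, lysed, and luciferase and β-galactosidase activities read by chemiluminescence.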

Q: `O=C(O)/C=C/c1ccc(-c2ccc(O)c(C34CC5CC(CC(C5)C3)C4)c2)c(Cl)c1` was tested. Which Activity (Jurkat) did it give?
A: Active

Q: What about the Activity (MIA PaCa-2) of the same molecule?
A: Active

Q: What about the Activity (MDA-MB-468) of the same molecule?
A: Active

Q: What about the Activity [1] of the same molecule?
A: 83%

Q: What about the Activity (A549) of the same molecule?
A: Active

Q: And the Activity (BXPC-3)?
A: Active

Q: And the Activity [2]?
A: 31%

Q: And the Activity [3]?
A: 17%

Q: And the Activity (SK-OV-3)?
A: Active

Q: What about the Activity (T47D) of the same molecule?
A: Active

Q: What about the Activity [4] of the same molecule?
A: 16%

Q: And the Activity (PC-3)?
A: Active

Q: What does the source list for `CC1(C)CC=C(C#Cc2ccccc2)c2cc(/C=C/c3ccc(C(=O)O)cc3)ccc21`?
A: Activity [5]: Active; Activity [6]: Active

Q: With `CCCCCOc1cc2c(cc1-c1cc(/C=C/C(=O)O)ccc1O)C(C)(C)CCC2(C)C` as the molecule, how does the Activity [7] read?
A: Active
